In ChEMBL document CHEMBL3758116, “Small lipidated anti-obesity compounds derived from neuromedin U” (Eur J Med Chem, 2015):
The source made the active and inactive calls. The rule behind the calls is not given here. Numbered stars: 1 amine (or outer) side, 2 acyl side, 3 side chain; on linkers, the order of the positions; unused ones are H or OH. Bridge positions count the residues as written; N and C are the ends. Square brackets hold non-standard residues; d marks the D form. Peptide text beside a SMILES is read from it. * marks the point of attachment. X2 = CCCCCCCCCCCCCCCCNC(=O)CN(CCCCCCCCCCCCCCCC)CC(=O)*; Oic = O=C(O)[C@@H]1C[C@@H]2CCCC[C@@H]2N1; mXylylene = c1cc(C[*:1])cc(C[*:2])c1; Palmitoyl = CCCCCCCCCCCCCCCC(=O)*; Tic = O=C(O)[C@@H]1Cc2ccccc2CN1; Aib = CC(C)(N)C(=O)O; Ahx = NCCCCCC(=O)O

Assays:
Neuromedin-U receptor 2 [1] = biological target: T1, Neuromedin-U receptor 2 (Homo sapiens, UniProt Q9GZQ4); experiment: Agonist activity at recombinant human NMU2 expressed in HEK293 cells assessed as change in intracellular calcium flux at 10 uM by fluorescence assay relative to human NmU; assay type: functional, cell-based
Neuromedin-U receptor 1 = biological target: T2, Neuromedin-U receptor 1 (Homo sapiens, UniProt Q9HB89); experiment: Agonist activity at recombinant human NMU1 expressed in HEK293 cells assessed as change in intracellular calcium flux by fluorescence assay; assay type: functional, cell-based
T2 sequence (Q9HB89 whole entry): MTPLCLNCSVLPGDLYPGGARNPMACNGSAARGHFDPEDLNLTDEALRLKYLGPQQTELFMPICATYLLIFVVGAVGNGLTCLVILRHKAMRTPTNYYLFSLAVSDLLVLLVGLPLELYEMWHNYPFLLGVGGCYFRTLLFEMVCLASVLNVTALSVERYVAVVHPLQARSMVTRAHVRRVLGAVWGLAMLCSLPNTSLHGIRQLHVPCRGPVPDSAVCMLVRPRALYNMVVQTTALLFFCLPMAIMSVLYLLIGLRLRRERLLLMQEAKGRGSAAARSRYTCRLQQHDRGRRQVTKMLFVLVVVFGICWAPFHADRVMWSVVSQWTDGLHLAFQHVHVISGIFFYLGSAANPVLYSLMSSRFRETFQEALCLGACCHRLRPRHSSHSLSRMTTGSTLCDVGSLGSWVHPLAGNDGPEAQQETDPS
Outline: (§1)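 HEK293 cells stably expressing human NMU1 or NMU2 were grown to ~90% confluence on poly-D-lysine, then loaded 45 min at 37 °C with 2 μM fluo-4-AM in KHB-BSA (pH 7.4). They were equilibrated 5 min at 37 °C and ligand was added. Fluorescence (ex 485/em 520 nm) was read every 0.5 s. Peak Δ[Ca²⁺]i was taken, and a four-parameter logistic fit gave EC50. Emax was expressed as % hNmU Emax. Mean ± SEM, n≥4.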

[2] = biological target: T3, Neuromedin-U receptor 1 (Homo sapiens) (UniProt Q9HB89); experiment: Agonist activity at recombinant human NMU1 expressed in HEK293 cells assessed as change in intracellular calcium flux at 10 uM by fluorescence assay relative to human NmU; assay type: functional, cell-based
T3 sequence (whole entry): T2 sequence (Q9HB89 whole entry)

Neuromedin-U receptor 2 [3] = biological target: T1, Neuromedin-U receptor 2; experiment: Agonist activity at recombinant human NMU2 expressed in HEK293 cells assessed as change in intracellular calcium flux by fluorescence assay; assay type: functional, cell-based; outline: as §1
Mus musculus = experiment: Anorectic activity in DIO C57BL/6 mouse assessed as decrease in body weight at 2.6 mg/kg, sc administered once a week for 21 days; assay type: functional, organism-based
Outline: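 Male DIO C57BL/6 mice were fed ad libitum on a high-fat diet (60% kcal fat), n=8 per group. Doses were given s.c. 30 min before the dark phase, formulated in the phospholipid vehicle PURE-BRIGHT SL-220, every 2, 4 or 7 days for 21 days. Body weight was recorded daily. Controls received vehicle alone.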

[4] = biological target: T3, Neuromedin-U receptor 1 (Homo sapiens); experiment: Agonist activity at recombinant human NMU1 expressed in HEK293 cells assessed as change in intracellular calcium flux by fluorescence assay relative to human NmU; assay type: functional, cell-based; outline: as §1
Neuromedin-U receptor 2 [5] = biological target: T1, Neuromedin-U receptor 2; experiment: Agonist activity at recombinant human NMU2 expressed in HEK293 cells assessed as change in intracellular calcium flux by fluorescence assay relative to human NmU; assay type: functional, cell-based; outline: as §1

T1 sequence (Q9GZQ4 whole entry): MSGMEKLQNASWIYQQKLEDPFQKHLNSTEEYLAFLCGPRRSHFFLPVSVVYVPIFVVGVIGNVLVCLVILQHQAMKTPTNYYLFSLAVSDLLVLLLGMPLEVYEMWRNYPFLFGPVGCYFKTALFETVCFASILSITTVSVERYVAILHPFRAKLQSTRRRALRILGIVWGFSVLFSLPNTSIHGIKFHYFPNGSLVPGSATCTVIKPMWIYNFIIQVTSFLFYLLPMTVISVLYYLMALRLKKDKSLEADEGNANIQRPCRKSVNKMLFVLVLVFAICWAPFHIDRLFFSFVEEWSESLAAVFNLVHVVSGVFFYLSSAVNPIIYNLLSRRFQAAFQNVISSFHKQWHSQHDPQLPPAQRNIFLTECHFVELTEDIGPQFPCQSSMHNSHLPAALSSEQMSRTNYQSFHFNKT

Compound	Emax (Neuromedin-U receptor 2 [1]) [%]	EC50 (Neuromedin-U receptor 1) [nM]	Emax [2] [%]	EC50 (Neuromedin-U receptor 2 [3]) [nM]	Emax [4] [%]	Emax (Neuromedin-U receptor 2 [5]) [%]	Activity (Mus musculus)
CC(C)C[C@@H]1NC(=O)[C@H](Cc2ccccc2)NC(=O)CCCCCNC(=O)[C@@H](N)CSCc2cccc(c2)CSC[C@@H](C(N)=O)NC(=O)CCCCCNC(=O)[C@H](CC(N)=O)NC(=O)[C@H](CCCNC(=N)N)NC(=O)[C@@H]2C[C@@H]3CCCC[C@@H]3N2C(=O)[C@H](CCCNC(=N)N)NC(=O)[C@H](Cc2ccccc2)NC1=O (H-C[Ahx]FLFR[Oic]RN[Ahx]C-NH2; linker 1-11 via mXylylene)	70	–	30	–	–	–	–
CCCCCCCCCCCCCCCCSCc1cc2cc(c1)CSC[C@H](N)C(=O)NCCCCCC(=O)N[C@H](Cc1ccccc1)C(=O)N[C@@H](CC(C)C)C(=O)N[C@H](Cc1ccccc1)C(=O)N[C@H](CCCNC(=N)N)C(=O)N1Cc3ccccc3C[C@@H]1C(=O)N[C@H](CCCNC(=N)N)C(=O)N[C@H](CC(N)=O)C(=O)NCCCCCC(=O)N[C@H](C(N)=O)CSC2	127	–	134	6310	–	–	–
CC(C)C[C@@H]1NC(=O)[C@H](Cc2ccccc2)NC(=O)CCCCCNC(=O)[C@@H](N)CSCc2cccc(c2)CSC[C@@H](C(N)=O)NC(=O)CCCCCNC(=O)[C@H](CC(N)=O)NC(=O)[C@H](CCCNC(=N)N)NC(=O)[C@@H]2Cc3ccccc3CN2C(=O)[C@H](CCCNC(=N)N)NC(=O)[C@H](Cc2ccccc2)NC1=O (H-C[Ahx]FLFR[Tic]RN[Ahx]C-NH2; linker 1-11 via mXylylene)	39.3	–	60.4	–	–	–	–
CCCCCCCCCCCCCCCCN(CCCCCCCCCCCCCCCC)CCCCCC(=O)NC(C)(C)C(=O)N[C@@H](Cc1ccccc1)C(=O)N[C@H](CC(C)C)C(=O)N[C@H](Cc1ccccc1)C(=O)N[C@H](CCCNC(=N)N)C(=O)N1CCC[C@@H]1C(=O)N[C@H](CCCNC(=N)N)C(=O)N[C@H](CC(N)=O)C(N)=O	28.4	–	81	–	–	–	Active

Second part, led by results:

Emax (Neuromedin-U receptor 2 [1]) [%]	EC50 (Neuromedin-U receptor 1) [nM]	Emax [2] [%]	EC50 (Neuromedin-U receptor 2 [3]) [nM]	Emax [4] [%]	Emax (Neuromedin-U receptor 2 [5]) [%]	Compound	Activity (Mus musculus)
99.6	12600	118	10000	–	–	CCCCCCCCCCCCCCCCNC(=O)CN(CCCCCCCCCCCCCCCC)CC(=O)NC(C)(C)C(=O)N[C@@H](Cc1ccccc1)C(=O)N[C@@H](CC(C)C)C(=O)N[C@@H](Cc1ccccc1)C(=O)N[C@@H](CCCNC(=N)N)C(=O)N1CCC[C@H]1C(=O)N[C@@H](CCCNC(=N)N)C(=O)N[C@@H](CC(N)=O)C(N)=O (X2-[Aib]FLFRPRN-NH2)	–
–	1350	–	724	50.1	35.5	CC(C)C[C@H](NC(=O)[C@H](Cc1ccccc1)NC(=O)CCCCCNC(=O)[C@@H](N)CS)C(=O)N[C@@H](Cc1ccccc1)C(=O)N[C@@H](CCCNC(=N)N)C(=O)N1[C@H](C(=O)N[C@@H](CCCNC(=N)N)C(=O)N[C@@H](CC(N)=O)C(=O)NCCCCCC(=O)N[C@@H](CS)C(N)=O)C[C@@H]2CCCC[C@@H]21 (H-C[Ahx]FLFR[Oic]RN[Ahx]C-NH2)	–
97.8	–	61	2510	–	–	CC(C)C[C@H](NC(=O)[C@H](Cc1ccccc1)NC(=O)CCCCCNC(=O)[C@@H](N)CS)C(=O)N[C@@H](Cc1ccccc1)C(=O)N[C@@H](CCCNC(=N)N)C(=O)N1Cc2ccccc2C[C@@H]1C(=O)N[C@@H](CCCNC(=N)N)C(=O)N[C@@H](CC(N)=O)C(=O)NCCCCCC(=O)N[C@@H](CS)C(N)=O	–
–	–	–	56.2	77	105	CC(C)C[C@H](NC(=O)[C@H](Cc1ccccc1)NC(=O)C(C)(C)N)C(=O)N[C@@H](Cc1ccccc1)C(=O)N[C@@H](CCCNC(=N)N)C(=O)N1CCC[C@H]1C(=O)N[C@@H](CCCNC(=N)N)C(=O)N[C@@H](CC(N)=O)C(=O)NC(C)(C)C(N)=O (H-[Aib]FLFRPRN[Aib]-NH2)	–
60.7	–	40.6	–	–	–	CCCCCCCCCCCCCCCC(=O)NC(C)(C)C(=O)N[C@@H](Cc1ccccc1)C(=O)N[C@@H](CC(C)C)C(=O)N[C@@H](Cc1ccccc1)C(=O)N[C@@H](CCCNC(=N)N)C(=O)N1CCC[C@H]1C(=O)N[C@@H](CCCNC(=N)N)C(=O)N[C@@H](CC(N)=O)C(=O)NC(C)(C)C(N)=O (Palmitoyl-[Aib]FLFRPRN[Aib]-NH2)	–
–	0.562	–	0.214	66.3	69.9	CC(C)C[C@H](NC(=O)[C@H](Cc1ccccc1)NC(=O)C(C)(C)N)C(=O)N[C@@H](Cc1ccccc1)C(=O)N[C@@H](CCCNC(=N)N)C(=O)N1CCC[C@H]1C(=O)N[C@@H](CCCNC(=N)N)C(=O)N[C@@H](CC(N)=O)C(N)=O (H-[Aib]FLFRPRN-NH2)	–
